Measurements: ChEMBL document CHEMBL1124420, “Structure-activity relationships of pyrimidine nucleosides as antiviral agents for human immunodeficiency virus type 1 in peripheral blood mononuclear cells” (J Med Chem, 1989)

Legend:
[1] = Cytotoxic effect in uninfected human peripheral blood mononuclear (PBM) cells
[2] = test system: Human immunodeficiency virus 1; test: Antiviral activity against HIV I strain (LAV) in human peripheral blood mononuclear (PBM) cells; format: functional, organism-based
Procedure, shortened: (§1)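 Human PBM cells from normal donors, mitogen-stimulated for 3 days (10⁶ cells/mL), were infected with HIV-1 LAV at about 100 TCID₅₀/mL. Drugs at various concentrations were added about 45 min post-infection, in fungizone-free medium. On day 5, virus was pelleted from the clarified supernatant and its reverse transcriptase activity measured. EC₅₀ came from the median effect method, and active compounds were retested with different donor cells.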

[3] = Antiviral activity against HIV I strain (LAV) in human peripheral blood mononuclear (PBM) cells; Range is 0.081 - 0.22; format: functional; procedure, shortened: as §1
[4] = Antiviral activity against HIV I strain (LAV) in human peripheral blood mononuclear (PBM) cells; Range is 0.66 - 1.19; format: functional; procedure, shortened: as §1
[5] = Antiviral activity against HIV I strain (LAV) in human peripheral blood mononuclear (PBM) cells; Range is 0.056 - 1.00; format: functional; procedure, shortened: as §1
[6] = Antiviral activity against HIV I strain (LAV) in human peripheral blood mononuclear (PBM) cells; Range is 68.3 - 79.9; format: functional; procedure, shortened: as §1
[7] = Antiviral activity against HIV-1 in human peripheral blood mononuclear (PBM) cells; format: functional; settings: read-out: ED50 (the source's name)
[8] = Antiviral activity against HIV I strain (LAV) in human peripheral blood mononuclear (PBM) cells; Range is 0.18 - 0.46; format: functional
[9] = test system: Moloney murine leukemia virus; test: Antiviral activity against Moloney murine leukemia virus; format: functional; settings: read-out: ED50 (the source's name)
[10] = Antiviral activity against HIV I strain (LAV) in human peripheral blood mononuclear (PBM) cells; Range is 0.009 - 0.04; format: functional; procedure, shortened: as §1
[11] = Antiviral activity against HIV I strain (LAV) in human peripheral blood mononuclear (PBM) cells; Range is 0.002 - 0.009; format: functional; procedure, shortened: as §1

## Cc1cn([C@H]2C[C@H](O)[C@@H](CN=[N+]=[N-])O2)c(=O)[nH]c1=O
[1]
  IC50: > 100 µM
[2]
  EC50: 8.6 µM

## Cc1cn([C@H]2C[C@H](I)[C@@H](CO)O2)c(=O)[nH]c1=O
[1]
  IC50: > 100 µM
[2]
  EC50: 46.3 µM

## O=c1ccn([C@H]2CC[C@@H](CO)O2)c(=O)[nH]1
[2]
  EC50: 96.8 µM

## CCc1cn(C2C[C@@H](I)[C@@H](CO)O2)c(=O)[nH]c1=O (stereo partly specified)
[1]
  IC50: > 100 µM
[2]
  EC50: 86 µM

## O=c1ccn(C2C[C@@H](I)[C@@H](CO)O2)c(=O)[nH]1 (stereo partly specified)
[1]
  IC50: > 100 µM
[2]
  EC50: 12.1 µM

## CCCc1cn(C2C[C@@H](N=[N+]=[N-])[C@@H](CO)O2)c(=O)[nH]c1=O (stereo partly specified)
[1]
  IC50: > 100 µM
[2]
  EC50: 63 µM

## CCc1cn(C2C[C@@H](O)[C@@H](CN)O2)c(=O)[nH]c1=O (stereo partly specified)
[1]
  IC50: > 10 µM
[2]
  EC50: 94.3 µM

## [N-]=[N+]=N[C@@H]1CC(c2cnc(O)nc2O)O[C@@H]1CO (stereo partly specified)
[1]
  IC50: > 100 µM
[2]
  EC50: > 100 µM

## [N-]=[N+]=N[C@H]1C[C@H](n2cc(Br)c(=O)[nH]c2=O)O[C@@H]1CO
[1]
  IC50: > 100 µM
[2]
  EC50: 1.04 µM

## Cc1cn([C@H]2C[C@H](N=[N+]=[N-])[C@@H](CO)O2)c(=O)nc1N
[1]
  IC50: > 200 µM
[3]
  EC50: 0.081 µM

## [N-]=[N+]=N[C@H]1C[C@H](n2ccc(N)nc2=O)O[C@@H]1CO
[1]
  IC50: > 400 µM
[4]
  EC50: 0.66 µM

## CCc1cn([C@H]2C[C@H](N=[N+]=[N-])[C@@H](CO)O2)c(=O)[nH]c1=O
[1]
  IC50: 1000 µM
[5]
  EC50: 0.056 µM

## CCc1cn([C@H]2CC[C@@H](CO)O2)c(=O)[nH]c1=O
[1]
  IC50: > 100 µM
[2]
  EC50: 4.9 µM

## N[C@H]1C[C@H](n2ccc(=O)[nH]c2=O)O[C@@H]1CO
[1]
  IC50: > 100 µM
[2]
  EC50: 60 µM

## Nc1ncc([C@H]2CC[C@@H](CO)O2)c(O)n1
[1]
  IC50: > 100 µM
[2]
  EC50: > 100 µM

## OC[C@@H]1C=C[C@H](c2cnc(O)nc2O)O1
[1]
  IC50: > 100 µM
[2]
  EC50: > 100 µM

## CCc1cn([C@H]2C=C[C@@H](CO)O2)c(=O)[nH]c1=O
[1]
  IC50: > 100 µM
[2]
  EC50: 75.7 µM

## Cc1cn([C@H]2C[C@H](O)[C@@H](CN)O2)c(=O)[nH]c1=O
[1]
  IC50: > 100 µM
[2]
  EC50: 77.4 µM

## [N-]=[N+]=N[C@@H]1CC(n2cc(I)c(=O)[nH]c2=O)O[C@@H]1CO (stereo partly specified)
[1]
  IC50: > 100 µM
[2]
  EC50: 1.14 µM

## CCc1cn(C2C[C@@H](N)[C@@H](CO)O2)c(=O)[nH]c1=O (stereo partly specified)
[1]
  IC50: > 100 µM
[2]
  EC50: 54.9 µM

## [N-]=[N+]=N[C@@H]1CC(n2cc(/C=C/Br)c(=O)[nH]c2=O)O[C@@H]1CO (stereo partly specified)
[1]
  IC50: > 100 µM
[2]
  EC50: > 100 µM

## CCc1cn(C2C[C@@H](O)[C@@H](CN=[N+]=[N-])O2)c(=O)[nH]c1=O (stereo partly specified)
[1]
  IC50: > 100 µM
[2]
  EC50: > 100 µM

## [N-]=[N+]=NC[C@H]1OC(n2ccc(=O)[nH]c2=O)C[C@H]1O (stereo partly specified)
[1]
  IC50: > 100 µM
[2]
  EC50: > 100 µM

## NC[C@H]1OC(n2ccc(=O)[nH]c2=O)C[C@H]1O (stereo partly specified)
[1]
  IC50: > 100 µM
[2]
  EC50: > 100 µM

## Cc1cn([C@H]2CC[C@@H](CO)O2)c(=O)[nH]c1=O
[1]
  IC50: > 100 µM
[2]
  EC50: 0.17 µM

## O=c1ccn([C@H]2C=C[C@@H](CO)O2)c(=O)[nH]1
[1]
  IC50: > 100 µM
[6]
  EC50: 68.3 µM

## Cc1cn([C@H]2C[C@H](N)[C@@H](CO)O2)c(=O)[nH]c1=O [3-AMINO- 3-DEOXYTHYMIDINE]
[1]
  IC50: > 100 µM
[2]
  EC50: > 100 µM

## [N-]=[N+]=N[C@H]1C[C@H](n2ccc(=O)[nH]c2=O)O[C@@H]1CO [NAVURIDINE]
[1]
  IC50: 1000 µM
[7]
  EC50: 0.178 µM
[8]
  EC50: 0.18 µM
[9]
  EC50: 52 µM

## Cc1cn([C@H]2C=C[C@@H](CO)O2)c(=O)[nH]c1=O [STAVUDINE]
[1]
  IC50: 70 µM
[10]
  EC50: 0.009 µM

## Cc1cn([C@H]2C[C@H](N=[N+]=[N-])[C@@H](CO)O2)c(=O)[nH]c1=O [ZIDOVUDINE]
[1]
  IC50: 200 µM
[11]
  EC50: 0.002 µM
